ChEMBL document CHEMBL1130162, “Structure-activity relationships of cysteine-lacking pentapeptide derivatives that inhibit ras farnesyltransferase” (J Med Chem, 1997)

The compounds below were run against Protein farnesyltransferase (Rattus norvegicus, UniProt Q02293+Q04631) (assay: Inhibitory concentration against rat brain farnesyltransferase).
Procedure, shortened: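 Rat brain FTase (40-fold purified), pH 7.4, in 30 mM potassium phosphate, 5 mM phosphate plus 50 mM Hepes, or 50 mM Hepes. Buffer also held 7 mM DTT, 1.2 mM MgCl2 and protease inhibitors. Final substrates were 0.12 μM [1-3H]FPP and 0.1 μM biotinyl-aminoheptanoyl-TKCVIM, with inhibitor varied from DMSO stock. Reaction ran 30 min at 37 °C, was stopped with streptavidin beads, and was counted by scintillation proximity. Generally n = 2.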

Row | Compound | IC50
1 | COC(=O)[C@H](C)NC(=O)[C@@H](Cc1c[nH]c2ccccc12)NC(=O)[C@@H](COCc1ccccc1)NC(=O)[C@@H](Cc1ccc(OCc2ccccc2)cc1)NC(=O)[C@@H](Cc1cnc[nH]1)NC(=O)OCc1ccccc1 | 48 nM
2 | C[C@H](NC(=O)[C@@H](Cc1c[nH]c2ccccc12)NC(=O)[C@H](NC(=O)[C@@H](Cc1ccc(OCc2ccccc2)cc1)NC(=O)[C@@H](Cc1cnc[nH]1)NC(=O)OCc1ccccc1)[C@@H](C)OCc1ccccc1)C(N)=O | 15 nM
3 | C[C@H](NC(=O)[C@@H](Cc1c[nH]c2ccccc12)NC(=O)[C@@H](COCc1ccccc1)NC(=O)[C@@H](Cc1ccc(OCc2ccccc2)cc1)NC(=O)[C@@H](Cc1cnc[nH]1)NC(=O)OC1CCC1)C(N)=O | 3200 nM
4 | C[C@H](NC(=O)[C@@H](Cc1c[nH]c2ccccc12)NC(=O)[C@@H](CS)NC(=O)[C@@H](Cc1ccc(OCc2ccccc2)cc1)NC(=O)[C@@H](Cc1cnc[nH]1)NC(=O)OCc1ccccc1)C(N)=O | 4 nM
5 | C[C@H](NC(=O)[C@@H](Cc1c[nH]c2ccccc12)NC(=O)[C@@H](COCc1ccccc1)NC(=O)[C@@H](Cc1ccc(OCc2ccccc2)cc1)NC(=O)[C@@H](Cc1cnc[nH]1)NC(=O)OCC1c2ccccc2-c2ccccc21)C(N)=O | 1600 nM
6 | C[C@H](NC(=O)[C@@H](Cc1c[nH]c2ccccc12)NC(=O)[C@@H](COCc1ccccc1)NC(=O)[C@@H](CCc1ccccc1)NC(=O)[C@@H](Cc1c[nH]cn1)NC(=O)OCc1ccccc1)C(N)=O | 18 nM
7 | C[C@H](NC(=O)[C@@H](Cc1c[nH]c2ccccc12)NC(=O)[C@@H](COCc1ccccc1)NC(=O)[C@@H](Cc1ccc(OCc2ccccc2)cc1)NC(=O)[C@H](Cc1cnc[nH]1)NC(=O)OCc1ccccc1)C(N)=O | 35 nM
8 | C[C@@H](NC(=O)[C@H](Cc1c[nH]c2ccccc12)NC(=O)[C@H](COCc1ccccc1)NC(=O)[C@@H](Cc1ccc(O)cc1)NC(=O)[C@H](Cc1cnc[nH]1)NC(=O)OCc1ccccc1)C(N)=O (stereo in doubt) | 170 nM
9 | C[C@H](NC(=O)[C@@H](Cc1c[nH]c2ccccc12)NC(=O)[C@@H](COCc1ccccc1)NC(=O)C(CC1CCCCC1)NC(=O)[C@@H](Cc1cnc[nH]1)NC(=O)OCc1ccccc1)C(N)=O (stereo partly specified) | 66 nM
10 | C[C@H](NC(=O)[C@@H](Cc1c[nH]c2ccccc12)NC(=O)[C@H](COCc1ccccc1)NC(=O)[C@@H](Cc1ccc(OCc2ccccc2)cc1)NC(=O)[C@@H](Cc1cnc[nH]1)NC(=O)OCc1ccccc1)C(N)=O | 13000 nM
11 | C[C@H](NC(=O)[C@@H](Cc1c[nH]c2ccccc12)NC(=O)[C@@H](COCc1ccccc1)NC(=O)[C@@H](Cc1ccc(OCc2ccccc2)cc1)NC(=O)C(Cc1ccccc1)NC(=O)OCc1ccccc1)C(N)=O (stereo partly specified) | > 20000 nM
12 | C[C@@H](NC(=O)[C@H](Cc1c[nH]c2ccccc12)NC(=O)[C@H](COCc1ccccc1)NC(=O)[C@@H](Cc1ccccc1)NC(=O)[C@H](Cc1cnc[nH]1)NC(=O)OCc1ccccc1)C(N)=O (stereo in doubt) | 79 nM
13 | C[C@H](NC(=O)[C@@H](Cc1c[nH]c2ccccc12)NC(=O)[C@@H](CSCc1ccccc1)NC(=O)[C@@H](Cc1ccc(OCc2ccccc2)cc1)NC(=O)[C@@H](Cc1cnc[nH]1)NC(=O)OCc1ccccc1)C(N)=O | 15 nM
14 | CC(=O)N[C@H](Cc1cnc[nH]1)C(=O)N[C@H](Cc1ccc(OCc2ccccc2)cc1)C(=O)N[C@H](COCc1ccccc1)C(=O)N[C@H](Cc1c[nH]c2ccccc12)C(=O)N[C@@H](C)C(N)=O | 10000 nM
15 | C[C@H](NC(=O)[C@@H](Cc1c[nH]c2ccccc12)NC(=O)[C@@H](COCc1ccccc1)NC(=O)[C@@H](Cc1ccc(OCc2ccccc2)cc1)NC(=O)C(Cc1c[nH]c2ccccc12)NC(=O)OCc1ccccc1)C(N)=O (stereo partly specified) | > 20000 nM
16 | C[C@H](NC(=O)[C@@H](Cc1c[nH]c2ccccc12)NC(=O)[C@@H](COCc1ccccc1)NC(=O)[C@@H](Cc1ccc(OCc2ccccc2)cc1)NC(=O)[C@@H](Cc1cnc[nH]1)NC(=O)OCc1ccccc1)C(=O)NN | 64 nM

Row | Compound | IC50
17 | C[C@H](NC(=O)[C@@H](Cc1c[nH]c2ccccc12)NC(=O)[C@@H](COCc1ccccc1)NC(=O)[C@@H](Cc1ccc(OCc2ccccc2)cc1)NC(=O)C(N)CCCNC(=O)OCc1ccccc1)C(N)=O (stereo partly specified) | 4700 nM
18 | CCNC(=O)[C@H](C)NC(=O)[C@@H](Cc1c[nH]c2ccccc12)NC(=O)[C@@H](COCc1ccccc1)NC(=O)[C@@H](Cc1ccc(OCc2ccccc2)cc1)NC(=O)[C@@H](Cc1c[nH]cn1)NC(=O)OCc1ccccc1 | 170 nM
19 | C[C@H](NC(=O)[C@@H](Cc1c[nH]c2ccccc12)NC(=O)[C@@H](COCc1ccccc1)NC(=O)[C@@H](Cc1ccc(OCc2ccccc2)cc1)NC(=O)[C@@H](Cc1c[nH]cn1)NC(=O)[C@@H]1CCC(=O)N1)C(N)=O | > 20000 nM
20 | CC(NC(=O)[C@@H](Cc1ccc(OCc2ccccc2)cc1)NC(=O)[C@@H](Cc1c[nH]cn1)NC(=O)OCc1ccccc1)C(=O)N[C@H](Cc1c[nH]c2ccccc12)C(=O)N[C@@H](C)C(N)=O (stereo partly specified) | 1100 nM
21 | C[C@H](NC(=O)[C@@H](Cc1c[nH]c2ccccc12)NC(=O)[C@@H](CO)NC(=O)[C@@H](Cc1ccc(OCc2ccccc2)cc1)NC(=O)[C@@H](Cc1cnc[nH]1)NC(=O)OCc1ccccc1)C(N)=O | 1800 nM
22 | C[C@H](NC(=O)[C@@H](Cc1c[nH]c2ccccc12)NC(=O)[C@@H](COCc1ccccc1)NC(=O)C(CCC(=O)O)NC(=O)[C@@H](Cc1c[nH]cn1)NC(=O)OCc1ccccc1)C(N)=O (stereo partly specified) | 18 nM
23 | C[C@H](NC(=O)[C@@H](Cc1c[nH]c2ccccc12)NC(=O)[C@@H](COCc1ccccc1)NC(=O)[C@H](CC(=O)O)NC(=O)[C@@H](Cc1c[nH]cn1)NC(=O)OCc1ccccc1)C(N)=O | 38 nM
24 | CC(NC(=O)[C@@H](COCc1ccccc1)NC(=O)[C@@H](Cc1ccc(OCc2ccccc2)cc1)NC(=O)[C@@H](Cc1cnc[nH]1)NC(=O)OCc1ccccc1)C(=O)N[C@@H](C)C(N)=O (stereo partly specified) | 250 nM
25 | C[C@H](NC(=O)[C@H](Cc1c[nH]c2ccccc12)NC(=O)[C@@H](COCc1ccccc1)NC(=O)[C@@H](Cc1ccc(OCc2ccccc2)cc1)NC(=O)[C@@H](Cc1cnc[nH]1)NC(=O)OCc1ccccc1)C(N)=O | 8700 nM
26 | CC(NC(=O)OCc1ccccc1)C(=O)N[C@H](Cc1ccc(OCc2ccccc2)cc1)C(=O)N[C@H](COCc1ccccc1)C(=O)N[C@H](Cc1c[nH]c2ccccc12)C(=O)N[C@@H](C)C(N)=O (stereo partly specified) | > 20000 nM
27 | C[C@H](NC(=O)[C@@H](Cc1c[nH]c2ccccc12)NC(=O)C(Cc1ccccc1)NC(=O)[C@@H](Cc1ccc(OCc2ccccc2)cc1)NC(=O)[C@@H](Cc1c[nH]cn1)NC(=O)OCc1ccccc1)C(N)=O (stereo partly specified) | 130 nM
28 | C[C@H](NC(=O)[C@@H](Cc1c[nH]c2ccccc12)NC(=O)[C@@H](COCc1ccccc1)NC(=O)C(CCCCN)NC(=O)[C@@H](Cc1cnc[nH]1)NC(=O)OCc1ccccc1)C(N)=O (stereo partly specified) | 1900 nM
29 | C[C@H](NC(=O)[C@@H](Cc1c[nH]c2ccccc12)NC(=O)[C@@H](COCc1ccccc1)NC(=O)[C@@H](Cc1ccc(OCc2ccccc2)cc1)NC(=O)C(CS)NC(=O)OCc1ccccc1)C(N)=O (stereo partly specified) | 170 nM
30 | C[C@H](NC(=O)[C@@H](Cc1c[nH]c2ccccc12)NC(=O)[C@@H](COCc1ccccc1)NC(=O)[C@@H](Cc1ccc(OCc2ccccc2)cc1)NC(=O)C(Cc1c[nH]cn1)NC(=O)OCc1ccccc1)C(N)=O (stereo partly specified) | 82 nM
31 | C[C@H](NC(=O)[C@@H](Cc1c[nH]c2ccccc12)NC(=O)[C@@H](CCC(=O)O)NC(=O)[C@@H](Cc1ccc(OCc2ccccc2)cc1)NC(=O)[C@@H](Cc1c[nH]cn1)NC(=O)OCc1ccccc1)C(N)=O | 200 nM
